Ecoli rRNA inh: inhibits bacterial ribosomal RNA function over humanized ribosomes; actives 1.6% (n = 350,000); AID 720706; GFP signal change (wild-type ribosome), % (test concentration not listed); E. coli WT GFP vs humanized-ribosome RFP mutants, fluorescence, 24 h; hits give low values; DMSO median 0, no signal -100;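 active = significant combined selectivity score with lowered wild-type GFP, culture density cut under 30%, mutant RFP and density less affected; inactive = any of these conditions unmet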
MLL AF4-AF9 inh: MLL-AF4/AF9 protein interaction inhibition | actives 0.47% (n = 350,000) | AlphaScreen, biotin-AF4 peptide binding to FLAG-AF9 | P42568 | inhibition, % at 10 µM;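 active = every replicate reaching a set inhibition limit, whatever the replicate mean, cut at about 25% in these data; inconclusive = mean inhibition reaches that limit but some replicates miss it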;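 also: 0% = plate neutral control median and 100% = total signal loss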
Target sequence (P42568 whole entry, looked up): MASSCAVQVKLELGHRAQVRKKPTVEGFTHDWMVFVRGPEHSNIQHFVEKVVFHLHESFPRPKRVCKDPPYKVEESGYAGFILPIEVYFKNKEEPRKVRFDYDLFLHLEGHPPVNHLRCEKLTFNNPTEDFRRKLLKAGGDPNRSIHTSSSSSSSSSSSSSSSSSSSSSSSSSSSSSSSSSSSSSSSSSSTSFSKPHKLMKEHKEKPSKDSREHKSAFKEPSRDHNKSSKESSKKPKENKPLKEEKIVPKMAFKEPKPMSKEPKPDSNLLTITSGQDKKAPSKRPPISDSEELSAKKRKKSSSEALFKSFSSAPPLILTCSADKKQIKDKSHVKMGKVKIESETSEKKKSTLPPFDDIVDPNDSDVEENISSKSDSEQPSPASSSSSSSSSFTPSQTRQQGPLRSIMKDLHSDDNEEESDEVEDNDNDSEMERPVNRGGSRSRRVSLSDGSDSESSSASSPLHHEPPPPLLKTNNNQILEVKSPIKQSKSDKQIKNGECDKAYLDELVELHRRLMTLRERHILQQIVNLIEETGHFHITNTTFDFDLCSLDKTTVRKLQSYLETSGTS
S100A4 inh HTS: S100A4-myosin IIA interaction inhibition | P26447 | S100A4/TAMRA-MyoIIA peptide fluorescence polarization | inhibition, % at 10.7 µM | actives 0.14% (n = 360,000) | AID 652163;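 active = mean inhibition of at least 70% across replicates, with every replicate also reaching that level; inconclusive = mean inhibition reaches 70% but some replicates fall short; inactive = mean inhibition below 70%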
Target sequence (P26447 whole entry, looked up): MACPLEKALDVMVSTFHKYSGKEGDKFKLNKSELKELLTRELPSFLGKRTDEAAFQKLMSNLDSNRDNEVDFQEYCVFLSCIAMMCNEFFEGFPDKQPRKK
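Material: human S100A4 monomer with TAMRA-labelled myosin IIA peptide; buffer or medium: HEPES pH 7.2 with CaCl2, KCl, NaCl, DTT, Triton; compound dosing: one concentration per compound; schedule: 5 min incubation before reading; benchmarks: neutral control DMSO, positive control TFP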
PfHsp90 yeast 2: inhibits growth of yeast expressing Plasmodium falciparum Hsp90 | S. cerevisiae expressing PfHsp90, BacTiter-Glo ATP, 48 h; yeast lacking PDR1 and PDR3 efflux regulators | inhibition, % at 9.4 µM | actives 0.32% (n = 310,000);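 active = every replicate shows inhibition above about 80%, whatever the replicate mean, limit read from the data; inconclusive = mean inhibition reaches the set limit but some replicate falls short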;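 also: 0% = DMSO neutral controls and 100% = 20 µM radicicol positive controls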
Cneo AK release: Cryptococcus neoformans lysis via adenylate kinase release. actives 0.2% (n = 360,000). C. neoformans lysis, adenylate kinase release luminescence, 4 h; normalised: neutral wells 0, clomiphene wells 100. lysis activity, % at 15 µM. AID 651654;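 active = mean lysis activity across replicates of at least 80%, whatever share of replicates individually reach that level; inactive = mean lysis activity below 80%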
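Schedule: static 4 h at 37 °C with compound, 1 h detection; system: C. neoformans cells; benchmarks: Clomiphene as positive control; buffer or medium: fresh YPD medium; measure: luminescence rise reflecting yeast cell lysis; measured by: luminescent adenylate kinase detection reagent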
DENV2 CPE: DENV2-induced cell death inhibition | CPE inhibition, % at 9.99 µM | actives 1.7% (n = 350,000) | AID 651640 | DENV2-infected cells, cytopathic effect rescue, plate reader; in the data active = CPE inhibition above about 20%, passing the limit was not always enough; inconclusive = no clear call, values can overlap the other calls; tested in BHK-21 cells;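 also: 0% = median of neutral control wells and 100% = median of positive control wells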
Alpha interfer: AlphaScreen signal interference counter-screen hit | shares compounds with MLL AF4-AF9 inh | actives 45% (n = 530) | AC50, µM (series often up to 12 µM), inactives show at the highest dose activity change, negative = inhibition | signal luminescence; cut-off not given, nearly all actives have AC50 up to about 14 µM
AID977621: growth inhibition of wild-type GFP E. coli, dose response, H69 mutant RFP, cherry-pick | 1,900 tested, under 10 active | shares compounds with Ecoli rRNA inh | activity change, negative = inhibition at 50 µM | E. coli wild-type GFP strain growth, fluorescence, 24 h;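 active = Wild-type ribosome reporter drop at least double the humanized mutant ribosome reporter drop, growth loss under a set limit; inconclusive = no clear call, values can overlap the other calls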;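 also: wild-type GFP and H69 mutant RFP strains grown together 50/50 in each well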
AID977628: E. coli growth inhibition, wild-type GFP versus h24 humanized RFP strain, dose response, h24 mutant RFP vs wild-type GFP, cherry-pick | shares compounds with Ecoli rRNA inh | E. coli WT GFP strain growth, fluorescence, 24 h | activity change, negative = inhibition at 50 µM | 1,900 tested, under 10 active;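 active = compound lowering the normal-ribosome reporter at least twice as much as the humanized-ribosome reporter, growth loss under a set limit; inconclusive = no clear call, values can overlap the other calls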;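 also: wild-type GFP and h24 humanized RFP strains co-cultured 1 to 1 per well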
* marks the source's active call; other numbers are inactive results; ? = inconclusive; . = not tested or not shown; ! = not confirmed by another sample. Shown are actives, neighbours in structure and some others; about 3.2% of the full set was active somewhere.

SMILES | Ecoli rRNA inh | MLL AF4-AF9 inh | S100A4 inh HTS | PfHsp90 yeast 2 | Cneo AK release | DENV2 CPE | Alpha interfer | others
COc1cccc(-c2ccc3c(c2)[C@H]2[C@H](CCN2C(=O)C2CCCCC2)[C@@H](CO)N3)c1 | -20 | 40* | -7 | . | . | ? | -29%
COC(=O)C1=C[C@@H](C(=O)OC)[C@@H]2C3=C(C(=O)C2(C)C)[C@H](c2ccccc2)[C@@H]2C(=O)N(C)C(=O)[C@@H]2[C@@H]3C1 | 2 | ? | 16 | -3 | 0 | -8 | 16%
CN(C)c1cccc(-c2cc(Nc3ccc(C(C)(C)C)cc3)ncn2)c1 | -9 | 9 | -8 | . | -1 | ? | .
CCN(CC)CCNC(=O)c1ccc(NC(=O)c2cccc(S(=O)(=O)N3c4ccccc4CC3C)c2)cc1 (stereo not drawn) | -8 | 31* | 1 | -11 | 0 | -10 | -4%
COc1cc(C(=O)NCCc2c[nH]c3ccccc23)ccc1OCc1c(C)noc1C | -38* | 3 | -10 | 1 | -1 | 2 | . | AID977621=-13;AID977628=?
Cc1noc(C)c1S(=O)(=O)Nc1ccc2c(c1)C(=O)N([C@@H](C)CO)C[C@H](C)[C@@H](CN(C)C(=O)Nc1ccc(F)cc1)O2 | -2 | . | . | . | . | . | .
Cc1ccc(NC(=S)N/N=C/c2ccc([N+](=O)[O-])s2)cc1 | -33 | ? | -8 | 100* | 15 | -6 | -18%
CN(C)CCNc1ncnc2c1sc1nc(-c3ccccc3)c3c(c12)CCCC3 | -59 | ? | -14 | 23 | 0 | -6 | -14%
CCN(CC)CCC(c1ccc(N(C)C)cc1)c1c(OC)cc(OC)c2c(-c3ccccc3)cc(=O)oc12 (stereo not drawn) | 5 | 51* | 9 | . | 0 | -1 | 4.8µM*
O=C(O)C[C@@H]1C=C[C@@H](NC(=O)c2ccccc2F)[C@@H](CO)O1 | 1 | -13 | 6 | . | -6 | ? | .
CN=CC1=C(O)CC(C)(C)CC1=O | . | . | . | -4 | 0 | . | .
COc1ccc2c3c(n(C)c2c1)[C@H](CO)N(Cc1ccc2c(c1)OCO2)CC31CN(C(=O)C2CC2)C1 | -2 | 0 | 12 | . | . | -6 | .
O=C(CCN1CCCCC1)NCC[C@H]1CC[C@@H](NC(=O)C2CCCC2)[C@H](CO)O1 | 1 | 0 | 1 | . | 0 | 7 | .
Cc1ccc2cccc(OCc3ccccc3)c2n1 | -26* | -5 | -1 | . | 3 | -4 | . | AID977621=-10;AID977628=-8
O=C(CCNS(=O)(=O)c1ccccc1C(F)(F)F)N1CCCCCCC1 | -7 | -6 | 6 | 9 | 1 | 13 | .
COc1ccc(-c2cn3cc(Cl)ccc3n2)cc1OC | -27* | 6 | 5 | -21 | -2 | 2 | . | AID977628=?
COc1ccc(OC)c(CN2CCCC(C(=O)c3ccccc3SC)C2)c1 (stereo not drawn) | -18* | . | -4 | -11 | . | 1 | . | AID977628=?
CC(=O)c1cccc(NC(=O)COC(=O)CCC(=O)c2ccc(F)cc2)c1 | -17* | 0 | -1 | 8 | 1 | -5 | . | AID977621=-1.8
Cc1ccccc1S(=O)(=O)N[C@@H]1CC[C@H](CCNS(=O)(=O)c2cccc(F)c2)O[C@@H]1CO | 0 | -1 | 14 | . | 45 | 10 | .
Cc1ccc(N2CCOCC2)c2c1C(=O)c1ccccc1C2=O | -51 | 64* | -2 | -11 | . | 1 | 10µM*
CSc1ccccc1C(=O)NCCc1ccc(S(=O)(=O)N2CCCCC2)cc1 | -21* | 8 | 5 | -6 | 0 | 4 | . | AID977628=-13
COc1ccc(C(CCNCc2ccc(N(C)C)cc2)C(C)C)cc1 (stereo not drawn) | . | 41* | -2 | 6 | . | -23 | 11µM*
Cc1ccc(C(=O)Nc2cccc(N(C)S(C)(=O)=O)c2)cc1S(=O)(=O)Nc1ccccc1 | -20* | 5 | 1 | -32 | . | 2 | . | AID977621=?
COC(=O)c1ccccc1NC(=O)N1CCN(c2ccc(OC)cc2)CC1 | -26 | -6 | -10 | -44 | . | 5 | .
CCOc1ccc(/C=C2\SC(=S)N(NS(=O)(=O)c3ccccc3)C2=O)cc1OC | -15 | 1 | 5 | -9 | . | 0 | .
SMILES | Ecoli rRNA inh | MLL AF4-AF9 inh | S100A4 inh HTS | PfHsp90 yeast 2 | Cneo AK release | DENV2 CPE | Alpha interfer | others
O=C(c1ccccc1)C1Oc2ccccc2C2CC(c3cccs3)=NN12 (stereo not drawn) | -21* | 11 | -5 | -8 | 0 | . | . | AID977621=-0.12;AID977628=-5.9
O=C(O)C[C@@H]1C=C[C@H](NC(=O)CCN2CCCCC2)[C@H](CO)O1 | 4 | -4 | 1 | . | . | 0 | .
CNC(=S)N1N=C(c2ccc(C)cc2)CC1c1ccc(N(C)C)cc1 (stereo not drawn) | . | 31* | -4 | . | 0 | -3 | -27%
Cc1ccn2c(Nc3ccc4c(c3)OCO4)c(-c3ccccn3)nc2c1 | 25 | 32* | 46 | 18 | -3 | -9 | 9.3µM*
C[C@H](CO)N1C[C@H](C)[C@H](CN(C)S(=O)(=O)c2ccc(F)cc2)OCCCC[C@H](C)Oc2ccc(NC(=O)Nc3ccc4c(c3)OCO4)cc2C1=O | 1 | -2 | -6 | . | -12 | -7 | .
COC(=O)c1ccc(OS(=O)(=O)c2ccc(NC(C)=O)cc2)cc1 | -21* | -3 | -3 | -5 | . | 1 | . | AID977628=?
CO[C@@H]1CN(C)C(=O)c2ccc(NC(=O)c3cccc(F)c3)cc2OC[C@@H](C)N(C(C)=O)C[C@@H]1C | -2 | 0 | -12 | . | 1 | -7 | .
C[C@H](CO)N1C[C@H](C)[C@@H](CN(C)S(C)(=O)=O)Oc2ccc(NS(C)(=O)=O)cc2CC1=O | 2 | -1 | 0 | . | -1 | -2 | .
O=C(Cc1ccccn1)N1CC(=O)N2[C@H](C1)[C@@H](c1ccc(C#CC3CCCCC3)cc1)[C@@H]2CO | 0 | 8 | 25 | . | . | 5 | .
CCCC(=O)Nc1sc2c(c1C(=O)Nc1ccccn1)CCCC2 | -30* | 3 | -4 | 8 | -1 | 0 | . | AID977621=-18;AID977628=-16
C[C@H]1CN([C@@H](C)CO)C(=O)c2c(c3ccccc3n2C)-c2ccccc2CO[C@@H]1CN(C)Cc1ccccc1 | -42* | 10 | 4 | . | . | -8 | . | AID977621=?;AID977628=?
CCN(CC)CCSc1nc2ccccc2c(=S)n1-c1ccccc1 | -6 | 34* | -1 | . | . | -5 | -28%
CO[C@@H]1CN(C)C(=O)c2cc(NC(=O)C3CC3)ccc2OC[C@H](C)N(C(=O)c2cnccn2)C[C@H]1C | 2 | -4 | 4 | . | 38 | -3 | .
C=CC[n+]1c(-c2ccc(Cl)cc2Cl)csc1Nc1c(C)n(C)n(-c2ccccc2)c1=O | -49 | 19 | 12 | -7 | 2 | ? | .
COc1cc(-c2cc(NC(C)=O)c3ncc(-c4cc(OC)c(OC)c(OC)c4)n3c2)cc(OC)c1OC | -12 | -1 | 8 | . | 2 | -10 | .
